Bioassay records deposited in PubChem BioAssay by several laboratories.
AP complement: alternative pathway complement inhibition, orthogonal assay; Human serum alternative complement pathway, LPS-coated ELISA, C3 deposition; tested in compound mixtures; inhibition, % at 5 µM; 0.08% of 62,000 active;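 active = inhibition above 30% in each of the two pooled mixtures holding the compound, so the lower value exceeds 30%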;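 also: 0% = serum in Mg-EGTA without compound and 100% = EDTA serum blank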
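Test system: human serum alternative complement pathway, C3 deposition on LPS-coated wells; also added: Plate-bound LPS; doses: 5 µM per compound in ten-compound mixtures; schedule: 1 h at 37 °C; detection: Anti-C3 ELISA, OD 450 nm; evaluation: percent inhibition of C3 deposition onto LPS; repeats: two pool placements per compound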
D1 mod: D1 dopamine receptor (human) allosteric modulation. P21728. HEK293 D1, CRE-luciferase, dopamine EC30 potentiation; actives deviate in either direction. B-score at 10 µM. 5.9% of 58,000 active. AID 641;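 active = luminescence count or its row- and column-corrected plate score outside the 99.7% band of the plate's sample wells, on either side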
hDAT+cocaine: modulates human dopamine transporter uptake under cocaine. Q01959. LLC-PK1 hDAT cells, [14C]-dopamine uptake with cocaine IC80; actives deviate in either direction. B-score at 10 µM. 1.3% of 110,000 active;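 active = Z score or B-score, a plate-position-corrected score, falls beyond the plate's 99.7% confidence bounds, in either direction; inactive = both scores lie inside the 99.7% bounds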;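 also: scored against the spread of the other compound wells on the same plate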
WNV protease inh: inhibitors of West Nile virus NS2B-NS3 protease. P06935. WNV NS2B-NS3 protease, fluorogenic substrate Ex360/Em465; stronger effect = lower value. z-score (no concentration beside the values). 0.18% of 65,000 active. AID 577; in the data active = z-score below about -3
Target sequence (P06935 1371-1501 limits assumed): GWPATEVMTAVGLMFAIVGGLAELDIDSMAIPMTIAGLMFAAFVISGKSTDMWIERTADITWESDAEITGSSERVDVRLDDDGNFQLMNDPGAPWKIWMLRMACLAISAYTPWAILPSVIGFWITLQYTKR
Target sequence (P06935 1502-1679 limits assumed): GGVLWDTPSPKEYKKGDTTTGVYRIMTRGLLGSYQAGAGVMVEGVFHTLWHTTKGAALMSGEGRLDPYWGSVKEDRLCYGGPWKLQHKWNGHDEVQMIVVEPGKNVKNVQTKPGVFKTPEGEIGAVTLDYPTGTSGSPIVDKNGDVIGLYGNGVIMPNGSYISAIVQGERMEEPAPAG
D1 PAM confirm: D1 receptor (human) allosteric modulation, confirmed; shares compounds with D1 mod; HEK293 D1 CRE-luciferase, dopamine EC30 potentiation; stronger effect = higher value; luminescence at 10 µM; 88% of 2,200 active; AID 642;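 active = luminescence in either of two replicates above the same-plate mean plus 3 SD of the low-dose dopamine control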
D1 ag no DA: secondary test of D1 modulators: activity without dopamine | HEK293 D1 CRE-luciferase, luminescence, no dopamine; stronger effect = higher value | 0.8% of 1,900 active | luminescence at 10 µM | shares compounds with D1 mod; in the data active = luminescence above about 3900
Isoprot counter: alters isoproterenol CRE-luciferase response in HEK293 cells | AID 647 | 63% of 2,200 active | shares compounds with D1 mod | HEK293 D1 CRE-luciferase, isoproterenol EC30 counter-screen; stronger effect = higher value | luminescence at 10 µM;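 active = luminescence in either replicate above plate mean of wells with a partly effective reference agonist dose plus 3 SD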;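 also: isoproterenol raises cAMP through native beta-adrenoceptor Gs so signal bypasses D1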
An asterisk follows results filed as active; . = no result given. This excerpt belongs to a sample that is enriched for hits.

SMILES	AP complement	D1 mod	hDAT+cocaine	WNV protease inh	D1 PAM confirm	D1 ag no DA	Isoprot counter
COc1cccc(-c2cc(C(F)(F)F)n3nc(C(=O)N4CCC5(CC4)OCCO5)cc3n2)c1	14	2.4*	0.97	-0.19	9588*	.	2712
CCCCn1c(O)c(C(C)=NCc2ccc(F)cc2)c(=O)[nH]c1=O	-10	4*	0.013	-0.38	10964*	1708	2908
CCOC(=O)N(c1ccccc1)P1(=S)OCC(C)O1 (centres undefined)	22	.	0.19	-0.64	.	.	.
COC(=O)[C@]12OC[C@]34C([C@@H](O)[C@@H]1O)[C@]1(C)CC(=O)C(O)=C(C)[C@@H]1C[C@H]3OC(=O)[C@H](O)[C@@H]24 (some centres undefined)	.	.	-0.18	.	.	.	.
Cc1ccc(CN2CC3CC(C2)c2cccc(=O)n2C3)cc1 (centres undefined)	.	3.3*	0.38	0.87	7636	1800	2372
Cc1ccccc1C(O)(Cc1ccccc1)C1CN2CCC1CC2 (centres undefined)	.	.	0.21	.	.	.	.
COCCCn1c(N)c(C(=O)OC(C)COC)c2nc3ccccc3nc21 (centres undefined)	6	5.6*	0.92	2.3	8820*	1816	2856
CCC(C)NC(=O)c1c(N)n(CCCOC)c2nc3ccccc3nc12 (centres undefined)	5	5.1*	2.3	1.1	9844*	1520	2960*
CCOC(=O)c1cncn1[C@H](C)c1ccccc1	.	.	-0.12	.	.	.	.
CCCCn1c(O)c(C(CC)=NCCc2ccccc2)c(=O)[nH]c1=O	19	6.3*	2.7	-0.65	8912*	1568	3084*
CCOC(=O)N(c1ccccc1)P1(=S)OCCO1	-4	7.4*	-0.38	-1.1	19704*	1752	3780*
CC1=CC(=O)NP(=O)(Oc2ccc3ccccc3c2)N1 (centres undefined)	-5	0.12	-0.56	-0.86	.	.	.
C=CCn1c(O)c(C(C)=NCc2cc(OC)cc(OC)c2)c(=O)[nH]c1=O	10	3.2*	0.05	0.03	9872*	1756	3832*
C=CCn1c(O)c(C(C)=NCc2cccnc2)c(=O)[nH]c1=O	4	0.65	-0.95	-1.1	.	.	.
O=C(c1cnn2c(C(F)(F)F)cc(-c3ccccc3)nc12)N1CCC2(CC1)OCCO2	.	.	-1	.	.	.	.
CC(C)(O)[C@H]1O[C@H]2CC[C@@]3(C)[C@@](O)(CC[C@H]4Cc5c([nH]c6ccccc56)[C@@]43C)C2=CC1=O	.	.	0.95	.	.	.	.
COC1=CC(=O)OC(/C=C/c2ccccc2)C1 (centres undefined)	9	-1.8	0.87	0.38	.	.	.
N=Cc1c(O)n(-c2cccc(Cl)c2)c(=O)[nH]c1=O	0	0.75	-0.66	0.62	.	.	.
O=c1cccc2n1CC1CC2CN(Cc2c(Cl)cccc2Cl)C1 (centres undefined)	4	0.47	0.89	-0.23	.	.	.
C[N+](C)(C)Cc1ccccc1	.	.	-0.36	.	.	.	.
Clc1cccc(C2NCCc3[nH]cnc32)c1 (centres undefined)	.	.	-0.88	.	.	.	.
COCCNC(=O)c1c(NC(=O)c2ccco2)n(Cc2ccccc2)c2nc3ccccc3nc12	-3	4.3*	0.92	1.4	10288*	1576	2760
COC(=O)N(c1ccccc1)P1(=S)OCCO1	-16	5.3*	-0.55	0.13	11592*	1628	3344*
CCCCn1c(O)c(C(CC)=NCc2ccc(F)cc2)c(=O)[nH]c1=O	.	.	1.5	.	.	.	.
O=c1[nH]c2ccccc2c(=O)n1-c1cccc(Cl)c1	.	9.2*	.	1.1	10464*	1816	3436*
NCCc1ccc(O)cc1	-4	5.1*	0.0023	0.37	7676*	17832*	5168*
CCC(C)NC(=O)c1c(N)n(CC2CCCO2)c2nc3ccccc3nc12 (centres undefined)	6	1.4	1.8	0.45	.	.	.
CCC(=NCc1ccco1)c1c(O)[nH]c(=O)[nH]c1=O	16	8.6*	-0.00068	2.9	16800*	.	4016*
CCCCOCCCn1c(N)c(C(=O)OC(C)COC)c2nc3ccccc3nc21 (centres undefined)	.	6.7*	-0.39	1.7	11516*	1488	3460*
Cc1sc2ncn(CC(=O)NCCCC(=O)N3CCC4(CC3)OCCO4)c(=O)c2c1C	.	.	0.49	.	.	.	.
